Compound activity from PubChem.
TCR CD3 inh: blocks the human TCR-CD3 interaction. 360,000 tested, 0.37% active. inhibition, % at 9.4 µM. TAMRA-labeled TCR probe fluorescence, biochemical. AID 651800; in the data active means inhibition above about 19%;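 further: recombinant mutant TCR 2C K166C tagged with TAMRA read by polarization; 0% = receptor in buffer alone and 100% = receptor with positive control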
SIAE inh: blocks human sialic acid acetylesterase. 370,000 tested, 0.69% active. Q9HAT2. inhibition, % at 9.66 µM. SIAE FP-Rh probe binding, fluorescence polarization;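 active means inhibition above a cutoff: mean of compounds within the control limits plus 3 SD of those, cut at about 17% in these data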;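 further: 0% = plate median of compound wells and 100% = probe without SIAE protein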
mABHD4 FP: ABHD4 (mouse) inhibition, primary FP screen; Q8VD66; purified mABHD4, FP-Rh probe fluorescence polarization; inhibition, % at 8.92 µM; 370,000 tested, 0.54% active;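 active means inhibition exceeding the mean over every tested compound plus 3 SD, cut at about 30% in these data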;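 further: 0% = plate median of compound wells and 100% = S159A mutant with DMSO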
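Material: mouse ABHD4 enzyme, wild type; Benchmarks: S159A mutant high control, sample median low control; Buffer or medium: HEPES pH 7.0, NaCl, Pluronic buffer; Signal: fluorescence polarization; Read-out: percent inhibition of probe binding, normalized to plate controls; Timing: pre-incubation 45 min, probe exposure 60 min, at 25 °C; Dosing: 8.92 µM, single dose.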
HTRA1 inh: HTRA1 (human) protease inhibition; Q92743; recombinant HTRA1, FP-rhodamine activity-based probe, fluorescence polarization; inhibition, % at 5.96 µM; 340,000 tested, 0.5% active; AID 504803; in the data active means inhibition above about 36%;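 further: 0% = enzyme with DMSO and 100% = wells lacking enzyme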
Target sequence (Q92743 whole entry, looked up): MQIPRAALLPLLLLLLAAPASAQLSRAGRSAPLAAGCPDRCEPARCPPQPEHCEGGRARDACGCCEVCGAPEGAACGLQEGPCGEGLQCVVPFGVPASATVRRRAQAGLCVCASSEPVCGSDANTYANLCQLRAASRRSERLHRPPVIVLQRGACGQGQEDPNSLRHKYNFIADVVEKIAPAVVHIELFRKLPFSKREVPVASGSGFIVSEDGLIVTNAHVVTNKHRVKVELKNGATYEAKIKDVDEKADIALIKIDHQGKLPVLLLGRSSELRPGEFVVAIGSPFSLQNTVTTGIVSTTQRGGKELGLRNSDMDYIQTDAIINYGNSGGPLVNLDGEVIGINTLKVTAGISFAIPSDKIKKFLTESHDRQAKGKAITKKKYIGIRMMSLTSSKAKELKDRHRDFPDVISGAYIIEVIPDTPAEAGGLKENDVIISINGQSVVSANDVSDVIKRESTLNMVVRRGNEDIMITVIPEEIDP
ATG4B inh: inhibitors of human ATG4B cysteine protease | ATG4B cleavage of LC3-PLA2, NBD-HPC fluorescence, 1 h | inhibition, % at 8.33 µM | 340,000 tested, 0.51% active | AID 504462; in the data active means inhibition above about 40%
PRMT1 inh: blocks human protein arginine methyltransferase 1. 370,000 tested, 1.3% active. inhibition, % at 2.79 µM. AID 652257. Q99873. recombinant PRMT1, activity-based probe fluorescence polarization;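 active means inhibition above about 21% made by adding two undisclosed values, limit read from the data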
PLA2 counter: PLA2 (human) inhibition in ATG4B counter-screen. 1,600 tested, 66% active. shares compounds with ATG4B inh. purified PLA2, NBD-C6-HPC fluorescence, 45 min. inhibition, % at 8.33 µM; in the data active means inhibition above about 50%
* marks the source's active call; other numbers are inactive results; . = no result given. This is a sample that favours compounds with a hit; in the whole collection about 2.9% have one here.

SMILES	TCR CD3 inh	SIAE inh	mABHD4 FP	HTRA1 inh	ATG4B inh	PRMT1 inh	others
Cc1cc(O)c2c(c1)C(=O)[C@@]13C(=C2O)C(=O)[C@H]2C(O)[C@@H]1[C@H]1C(O)[C@@H]3C(=O)C3=C(O)c4c(O)cc(C)cc4C(=O)[C@@]312 (some centres not stated)	.	0	13	.	.	-5
CC/C(=N\Nc1ccccc1)c1c(O)n(-c2ccc(OC)cc2)c(=O)[nH]c1=O	0	-3	4	6	-8	-7
Cc1nc2ccc(Br)cc2c(=O)n1-c1ccc([N+](=O)[O-])c(C(F)(F)F)c1	1	-5	-14	-30	-2	-5
O=C(O)CNC1c2ccccc2CSc2ccccc21 (configuration not stated)	-1	-1	3	.	3	21*
COc1cc(OC)c(C=O)c(OC(=O)N(C)C)c1	-2	12	-1	0	1	-3
CC(C)Oc1ccc(C2C(C#N)=C(N)Oc3c2c(=O)oc2ccccc32)cc1 (configuration not stated)	-5	-3	3	-1	8	2
C[C@H](NC(=O)OCc1ccccc1)[P+](=O)O	.	7	3	.	.	0
Cc1cc(N2CCNC[C@@H]2C)ccc1N1CCN[C@H](C)C1	4	3	5	.	.	-1
CN1C(=O)N(C)C(=O)C2(Sc3ccccc3C2=O)C1=O	6	6	15	9	3	27*
COC(=O)C1=C(c2c(C)noc2C)C[C@@H]2CC[C@H]1N2C(=O)NCCCOC(C)C	2	31*	-3	-1	2	-1
O=C1NC(=O)N(Cc2ccco2)C(=O)/C1=C/c1cccn1CCOc1ccccc1Cl	-3	-24	-13	-1	-6	22*
CCN1C(=O)NC(=O)/C(=C\c2ccc(N3CCOCC3)cc2OC)C1=O	-22	-78	2	.	.	21*
Cn1c(O)c(C=Nc2cccc(C(F)(F)F)c2)c(=O)n(C)c1=O	3	-4	-5	1	2	22*
O=c1[nH]c2cc(Cl)ccc2n1C1CCN(Cc2ccc(-c3nc4ccccc4nc3-c3ccccc3)cc2)CC1	12	-10	-3	.	.	-1
Cc1cc2c(C(C)C)c(O)c(O)c(C=O)c2c(O)c1-c1c(C)cc2c(C(C)C)c(O)c(O)c(C=O)c2c1O	5	19*	92*	.	.	25*
Cn1ncnc2c(=O)n(C)c(=O)nc1-2	.	.	.	24	86*	.
O=C1NC(=O)N(Cc2ccc(F)cc2)C(=O)/C1=C\C=C\c1ccco1	-12	-10	-11	1	9	20
CCCCCn1c(=O)c(C(=O)Nc2ccccn2)c(O)c2ccccc21	-5	2	1	2	6	-2
CCN(CC)P(=S)(c1c(C)nc2ccccn12)c1c(C)nc2ccccn12	-5	9	6	-7	0	24*
Cc1ccc(/C=C2/C(=O)NC(=O)N(C)C2=O)cc1	-2	-4	4	7	-8	20
COc1ccc2c(c1OC)C(=O)OC2c1c(O)n(C2CCCCC2)c(=O)[nH]c1=O (configuration not stated)	-7	4	-6	-1	-2	23*
CC(=Nc1ccccc1N)c1c(O)n(C)c(=O)[nH]c1=O	-2	3	2	-4	3	-3
CCOC(=O)COc1ccc(/C=C2\C(=O)NC(=S)N(c3ccc(OC)cc3)C2=O)cc1OC	-4	-3	8	1	-4	23*
COc1ccc(OC)c(N2C(=O)NC(=O)/C(=C\c3ccc([N+](=O)[O-])s3)C2=O)c1	-32	-8	-35	31	6	28*
CC(C)(C)NC(=O)CN1C(=O)[C@@H](Cc2c[nH]c3ccccc23)N=C(c2ccccc2)c2ccccc21	.	3	-8	.	.	-3
SMILES	TCR CD3 inh	SIAE inh	mABHD4 FP	HTRA1 inh	ATG4B inh	PRMT1 inh	others
O=c1[nH]c(=O)n(CCC2=CCCCC2)c(O)c1C=NC1CCN(Cc2ccccc2)CC1	-2	-3	6	1	-1	1
CCOC(=O)c1c(/N=C/C2C(=O)NC(=S)NC2=O)sc2c1CCC2	.	.	.	.	17	.
CC(C)(C)OC(=O)c1c(N)n(Cc2ccco2)c2nc3ccccc3nc12	-5	-9	3	-10	-8	21*
O=C(O)c1ccc2c(c1)C1C(Cl)C(Sc3ccccc3[N+](=O)[O-])CC1C(c1cccc([N+](=O)[O-])c1)N2 (configuration not stated)	.	.	.	81*	48*	.
COC(=O)C1=C(c2ccccc2OCc2ccccc2)C[C@@H]2CC[C@H]1N2C(=O)NCCN1CCOCC1	8	-1	4	-4	5	-1
COc1ccc(OCC(=O)N2CCCC(N3CCN(c4ccccc4C)CC3)C2)cc1 (configuration not stated)	0	-4	-6	-4	1	1
COc1ccc2c3c([nH]c2c1)C(C)NCC3 (configuration not stated)	25*	6	10	18	-16	-3
COc1cc(/C=C2\C(=O)NC(=O)N(CCc3ccc(F)cc3)C2=O)ccc1O	-9	-9	3	-12	0	24*
O=c1c2ccccc2nc(/C=C/c2ccccc2)n1-c1ccccc1O	10	-11	-17	-29	62*	-4	PLA2 counter=70*
Cc1cc(OCC(=O)NC(Cc2ccc(Cl)cc2)C(=O)O)c2c3c(c(=O)oc2c1)CCCC3 (configuration not stated)	7	-6	0	-22	45*	-2	PLA2 counter=72*
C=C1C(=O)OC2CC3(C)OC3CCC(C)=CC(OC(C)=O)C12 (configuration not stated)	-3	-4	-1	2	-6	4
CCN(CC)c1ccc(/C=C2\C(=O)NC(=O)N(Cc3ccco3)C2=O)cc1	-78	-84	-65	-40	-5	22*
COc1ccc(-c2cc(=Nc3cccc(C(=O)O)c3)c3cc(C)ccc3o2)cc1	6	1	1	-21	61*	-3	PLA2 counter=76*
CCCCCC[N+](=O)[O-]	2	-1	-2	2	1	0
CCOc1ccc(N2C(=O)/C(=C/c3ccco3)C(=O)NC2=S)cc1	.	.	.	54*	81*	.
O=c1[nH]c(=O)n(CCC2=CCCCC2)c(O)c1/C=N/Nc1ccccc1	-2	5	7	-4	0	22*
Cc1ccc(N2C(=O)NC(=O)/C(=C/C=C/c3ccco3)C2=O)cc1	-4	-26	-8	0	7	24*
COC(=O)[C@@]1(O)c2c(oc3cccc(O)c3c2=O)C=C[C@H]1O	.	-2	0	.	.	5
COc1ccc(/C=C2\C(=O)NC(=O)N(CCC3=CCCCC3)C2=O)c(OC)c1	-4	5	9	0	4	8
